Experimental data reported in ChEMBL document CHEMBL5230166, “Novel quinoline-piperazine hybrids: the design, synthesis and evaluation of antibacterial and antituberculosis properties” (RSC Med Chem, 2023).
Values after ≈ are worked out from the molar mass of the structure shown.

Assays:
Format in all cases: functional
Enterococcus faecium = assay: Antibacterial activity against Enterococcus faecium ATCC 49624 assessed as inhibition of bacterial growth incubated for 22 to 24 hrs; conditions: time 22-24 hrs
Outline: (§1)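 Broth MIC referenced to an earlier protocol. Inocula come from mid-log cultures sub-cultured on soybean casein digest agar, adjusted to McFarland (~10⁸ CFU/mL), then diluted to ~10⁵ CFU/mL. Compounds and controls are serially diluted from 64 to 0.03 µg/mL. Tested in triplicate, read after 22–24 h at 37 °C. MIC is the lowest concentration with no visible growth.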

Moraxella catarrhalis = assay: Antibacterial activity against Moraxella catarrhalis ATCC 25238 assessed as inhibition of bacterial growth incubated for 22 to 24 hrs; conditions: time 22-24 hrs; outline: as §1
[1] = test system: Mycobacterium tuberculosis; assay: Antibacterial activity against Mycobacterium tuberculosis H37Rv ATCC 25618 assessed as inhibition of bacterial growth incubated for 2 days by CLSI protocol based broth microdilution method; conditions: H37Rv ATCC 25618, 48 h, time 2 day
Acinetobacter baumannii = assay: Antibacterial activity against clinical isolate Acinetobacter baumannii BAA 747 assessed as inhibition of bacterial growth incubated for 22 to 24 hrs; conditions: time 22-24 hrs
[2] = test system: Staphylococcus epidermidis; assay: Antibacterial activity against clinical isolate methicillin resistant Staphylococcus epidermidis AB 735 assessed as inhibition of bacterial growth incubated for 22 to 24 hrs; conditions: time 22-24 hrs
Staphylococcus aureus [3] = assay: Antibacterial activity against methicillin sensitive Staphylococcus aureus ATCC 29213 assessed as inhibition of bacterial growth incubated for 22 to 24 hrs; conditions: time 22-24 hrs; outline: as §1
Klebsiella pneumoniae = assay: Antibacterial activity against clinical isolate Klebsiella pneumoniae AB 356 assessed as inhibition of bacterial growth incubated for 22 to 24 hrs; conditions: time 22-24 hrs
Escherichia coli = assay: Antibacterial activity against clinical isolate Escherichia coli AB 117 assessed as inhibition of bacterial growth incubated for 22 to 24 hrs; conditions: time 22-24 hrs
Enterococcus faecalis = assay: Antibacterial activity against vancomycin resistant Enterococcus faecalis ATCC 700802 assessed as inhibition of bacterial growth incubated for 22 to 24 hrs; conditions: time 22-24 hrs
Outline: (§2)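 Broth microdilution MIC. Strains were subcultured on Soybean Casein Digest Agar, and inocula were taken from mid-log culture, adjusted to McFarland (~10⁸ CFU/mL), then diluted to ~10⁵ CFU/mL. Serial dilutions ran from 64 to 0.03 µg/mL. Plates were incubated 22–24 h at 37 °C, in triplicate. MIC was the lowest concentration with no visible growth.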

Staphylococcus aureus [4] = assay: Antibacterial activity against methicillin resistant Staphylococcus aureus ATCC 33591 assessed as inhibition of bacterial growth incubated for 22 to 24 hrs; conditions: time 22-24 hrs; outline: as §2
[5] = test system: Mycolicibacterium smegmatis; assay: Antibacterial activity against Mycobacterium smegmatis ATCC 607 assessed as inhibition of bacterial growth incubated for 2 days by CLSI protocol based broth microdilution method; conditions: ATCC 607, 48 h, time 2 day
Outline: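 CLSI broth microdilution in Middlebrook 7H9 with 10% ADC. Compounds are dissolved in DMSO at 4.0 mg/mL (stock) and serially diluted from 64 to 0.015 µg/mL. Inoculum is ~10⁵ CFU/mL, checked by plating on 7H11 agar. Rifampin and levofloxacin are positive controls; drug-free broth with DMSO is the negative control. Growth inhibition is read after 2 days at 37 °C as MIC.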

Pseudomonas aeruginosa = assay: Antibacterial activity against clinical isolate Pseudomonas aeruginosa AB 645 assessed as inhibition of bacterial growth incubated for 22 to 24 hrs; conditions: time 22-24 hrs

| SMILES | MIC (Enterococcus faecium) [µg/mL] | MIC (Moraxella catarrhalis) [µg/mL] | MIC [1] [µg/mL] | MIC (Acinetobacter baumannii) [µg/mL] | MIC [2] [µg/mL] | MIC (Staphylococcus aureus [3]) [µg/mL] | MIC (Klebsiella pneumoniae) [µg/mL] | MIC (Escherichia coli) [µg/mL] | MIC (Enterococcus faecalis) [µg/mL] | MIC (Staphylococcus aureus [4]) [µg/mL] | MIC [5] [µg/mL] | MIC (Pseudomonas aeruginosa) [µg/mL] |
| --- | --- | --- | --- | --- | --- | --- | --- | --- | --- | --- | --- | --- |
| COc1cc(CN2CCN(S(=O)(=O)c3ccc(Cl)cc3Cl)CC2)nc2ccc(F)cc12 | > 64 | > 64 | > 64 | > 64 | > 64 | > 64 | > 64 | > 64 | > 64 | > 64 | > 64 | > 64 |
| COc1cc(CN2CCN(S(=O)(=O)c3ccc(C)cc3)CC2)nc2ccc(F)cc12 | > 64 | 16 (≈ 37.3 µM) | > 64 | > 64 | 32 (≈ 74.5 µM) | 64 (≈ 149 µM) | > 64 | > 64 | > 64 | > 64 | > 64 | > 64 |
| COc1ccc2nc(CN3CCN(S(=O)(=O)c4ccc(NC(C)=O)cc4)CC3)cc(OC)c2c1 | > 64 | > 64 | > 64 | > 64 | > 64 | > 64 | > 64 | > 64 | > 64 | > 64 | > 64 | > 64 |
| COc1ccc2nc(CN3CCN(S(=O)(=O)c4ccccc4C(F)(F)F)CC3)cc(OC)c2c1 | 8 (≈ 16.1 µM) | 1 (≈ 2.02 µM) | > 64 | > 64 | 16 (≈ 32.3 µM) | 4 (≈ 8.07 µM) | > 64 | 16 (≈ 32.3 µM) | 64 (≈ 129 µM) | 32 (≈ 64.6 µM) | > 64 | > 64 |
| COc1ccc2nc(CN3CCN(S(=O)(=O)c4cccs4)CC3)cc(OC)c2c1 | > 64 | > 64 | > 64 | > 64 | > 64 | > 64 | > 64 | > 64 | > 64 | > 64 | 32 (≈ 73.8 µM) | > 64 |
| COc1ccc2nc(CN3CCN(C(=O)c4ccccc4F)CC3)cc(OC)c2c1 | > 64 | > 64 | > 64 | > 64 | > 64 | > 64 | > 64 | > 64 | > 64 | > 64 | > 64 | > 64 |
| COc1ccc2nc(CN3CCN(S(=O)(=O)c4c(C)cc(C)cc4C)CC3)cc(OC)c2c1 | > 64 | > 64 | > 64 | > 64 | > 64 | > 64 | > 64 | > 64 | > 64 | > 64 | > 64 | > 64 |
| CNS(=O)(=O)N1CCN(Cc2cc(OC)c3cc(OC)ccc3n2)CC1 | > 64 | > 64 | > 64 | > 64 | > 64 | > 64 | > 64 | > 64 | > 64 | > 64 | > 64 | > 64 |
| COc1cccc(C(=O)N2CCN(Cc3cc(OC)c4cc(OC)ccc4n3)CC2)c1 | > 64 | > 64 | > 64 | > 64 | > 64 | > 64 | > 64 | > 64 | > 64 | > 64 | > 64 | > 64 |
| COc1ccc2nc(CN3CCN(C(=O)c4ccccc4OC)CC3)cc(OC)c2c1 | > 64 | > 64 | > 64 | > 64 | > 64 | > 64 | > 64 | > 64 | > 64 | > 64 | > 64 | > 64 |
| COc1ccc2nc(CN3CCN(C(=O)c4ccc(Cl)c(Cl)c4)CC3)cc(OC)c2c1 | > 64 | 64 (≈ 139 µM) | > 64 | > 64 | > 64 | > 64 | > 64 | > 64 | > 64 | > 64 | > 64 | > 64 |
| COc1ccc2nc(CN3CCN(S(=O)(=O)c4cccc5ccccc45)CC3)cc(OC)c2c1 | > 64 | > 64 | > 64 | > 64 | > 64 | > 64 | > 64 | > 64 | > 64 | > 64 | > 64 | > 64 |
| COc1ccc2nc(CN3CCN(C(=O)C4CCC4)CC3)cc(OC)c2c1 | > 64 | 2 (≈ 5.41 µM) | > 64 | > 64 | > 64 | > 64 | > 64 | > 64 | > 64 | > 64 | > 64 | > 64 |
| COc1ccc(S(=O)(=O)N2CCN(Cc3cc(OC)c4cc(F)ccc4n3)CC2)cc1 | > 64 | > 64 | > 64 | > 64 | > 64 | > 64 | > 64 | > 64 | > 64 | > 64 | > 64 | > 64 |
| COc1cc(CN2CCN(S(=O)(=O)c3ccc(NC(C)=O)cc3)CC2)nc2ccc(F)cc12 | > 64 | 32 (≈ 67.7 µM) | > 64 | > 64 | 64 (≈ 135 µM) | > 64 | > 64 | > 64 | > 64 | > 64 | > 64 | > 64 |
| COc1ccc2nc(CN3CCN(C(=O)c4c(Cl)cccc4Cl)CC3)cc(OC)c2c1 | > 64 | > 64 | > 64 | > 64 | > 64 | > 64 | > 64 | > 64 | > 64 | > 64 | > 64 | > 64 |
| COc1ccc2nc(CN3CCN(S(=O)(=O)c4c(F)c(F)c(F)c(F)c4F)CC3)cc(OC)c2c1 | > 64 | > 64 | > 64 | > 64 | > 64 | > 64 | > 64 | > 64 | > 64 | > 64 | > 64 | > 64 |
| COc1ccc2nc(CN3CCN(S(=O)(=O)c4ccc(F)cc4)CC3)cc(OC)c2c1 | > 64 | > 64 | > 64 | > 64 | > 64 | > 64 | > 64 | > 64 | > 64 | > 64 | > 64 | > 64 |
| COc1ccc2nc(CN3CCN(C(=O)c4ccc(Cl)cc4Cl)CC3)cc(OC)c2c1 | > 64 | > 64 | > 64 | > 64 | > 64 | > 64 | > 64 | > 64 | > 64 | > 64 | > 64 | > 64 |
| O=C(O)c1cn(C2CC2)c2cc(N3CCNCC3)c(F)cc2c1=O [CIPROFLOXACIN] | 2 (≈ 6.04 µM) | 0.03 (≈ 0.0905 µM) | – | – | – | 0.5 (≈ 1.51 µM) | – | – | 0.5 (≈ 1.51 µM) | 1 (≈ 3.02 µM) | – | – |
| C[C@H]1COc2c(N3CCN(C)CC3)c(F)cc3c(=O)c(C(=O)O)cn1c23.C[C@H]1COc2c(N3CCN(C)CC3)c(F)cc3c(=O)c(C(=O)O)cn1c23.O [LEVOFLOXACIN] | – | – | 2 | – | – | – | – | – | – | – | 0.125 | – |
| CC(=O)NC[C@H]1CN(c2ccc(N3CCOCC3)c(F)c2)C(=O)O1 [LINEZOLID] | 4 (≈ 11.9 µM) | 4 (≈ 11.9 µM) | – | > 64 | 8 (≈ 23.7 µM) | – | > 64 | 8 (≈ 23.7 µM) | – | – | – | > 64 |
| CO[C@H]1/C=C/O[C@@]2(C)Oc3c(C)c(O)c4c(O)c(c(/C=N/N5CCN(C)CC5)c(O)c4c3C2=O)NC(=O)/C(C)=C\C=C\[C@H](C)[C@H](O)[C@@H](C)[C@@H](O)[C@@H](C)[C@H](OC(C)=O)[C@@H]1C [RIFAMPIN] | – | – | 4 (≈ 4.86 µM) | – | – | – | – | – | – | – | 0.5 (≈ 0.608 µM) | – |
| COc1cc(Cc2cnc(N)nc2N)cc(OC)c1OC [TRIMETHOPRIM] | 0.03 (≈ 0.103 µM) | 4 (≈ 13.8 µM) | – | > 8 | > 8 | 4 (≈ 13.8 µM) | 2 (≈ 6.89 µM) | 16 (≈ 55.1 µM) | 0.25 (≈ 0.861 µM) | 8 (≈ 27.6 µM) | – | > 8 |
